From ChEMBL document CHEMBL2346570, “Small-molecule inhibitors of cytokine-mediated STAT1 signal transduction in β-cells with improved aqueous solubility” (J Med Chem, 2013) come the findings set out here.

Molecules are shown by their SMILES. Values after ≈ are worked out from the molar mass of the structure shown. Active and inactive are the calls of the source. The calls are words filed in the database; no cut-off is given here. A value given as a limit tells only on which side of the number the result lay.

Series [1] concerns INS-1E. The series can be described thus: Inhibition of IFNgamma-induced JAK1/JAK2 signaling in rat INS-1E cells assessed as STAT1 nuclear translocation at 10 uM after 30 mins by immunofluorescence assay. In kind it is cell-based. Summed up:
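IFN-γ-stimulated INS-1E β-cells, with or without compound, for 30 min; cells fixed and STAT1 subcellular (cytoplasm vs nucleus) localization monitored by immunofluorescence imaging.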

Series [2] deals with INS-1E. The series can be described thus: Effect on total STAT1 level in rat INS-1E cells at 10 uM after 30 mins by Western blotting analysis. The format is functional, cell-based. (In general: In western blotting, separated proteins are transferred to a membrane and probed.)
Series [3] concerns INS-1E. The series can be described thus: Inhibition of JAK1/JAK2 in rat INS-1E cells assessed as inhibition of IFNgamma-induced STAT1 phosphorylation at Tyr701 and Ser727 at 10 uM after 30 mins by Western blotting analysis. The format is cell-based. The method, boiled down:
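INS-1E β-cells treated with IFN-γ with or without compound for 30 min; STAT1 phosphorylation at Tyr701 and Ser727 assessed by Western blotting.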

Series [4] in a line: Thermodynamic solubility in PBS at pH 7.4 after 24 hrs by UPLC-MS analysis. The format is physicochemical. As to conditions: for solubility thermodynamic at 24 h: PBS, pH 7.4, read-out: Therm_solubility. The method, boiled down:
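Thermodynamic solubility assay in phosphate buffered saline, pH 7.4.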

Series [5] in a line: Cytoprotective activity in rat INS-1E cells assessed as suppression of cytokine-induced caspase-3/7 activation after 48 hrs by luminescence assay relative to control. The format is functional. The method, boiled down:
(§1)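 INS-1E β-cells exposed to a cytokine mixture (IFN-γ at 500 ng/mL; IL-1β and TNF-α lowered 20- and 10-fold from standard levels) with compound for 48 h; caspase-3/7 activation read as apoptosis. IC50 from dose-response in three replicates; maximum activity expressed as % rescue from cytokine-induced caspase-3/7 activation.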

The nature of series [6]: Cytoprotective activity in rat INS-1E cells assessed as suppression of cytokine-induced caspase-3/7 activation after 48 hrs by luminescence assay. The format is functional, cell-based. Summed up: as §1

One may read the IC50 as the concentration needed to halve the response being measured. With `C[C@@H]1CN([C@@H](C)CO)C(=O)c2cccc(NC(=O)Nc3cccc4cccnc34)c2O[C@H]1CN(C)S(=O)(=O)c1ccc2c(c1)OCCO2`, the inhibition result with INS-1E [1] and in the series with INS-1E [3] was “Active” throughout. In the series with INS-1E [2], the inhibition result was “inactive”. The solubility thermodynamic at 24 h in series [4] came to 1.8 µM (≈ 1.22 µg/mL). For the same compound, the “%max” value in series [5] is 69%. For the same compound, in series [6], the IC50 was 3.26 µM.

`C[C@@H]1CN([C@@H](C)CO)C(=O)c2cccc(NC(=O)Nc3cncc4ccccc34)c2O[C@H]1CN(C)S(=O)(=O)c1ccc2c(c1)OCCO2`: the solubility thermodynamic at 24 h in series [4] was 84.9 µM (≈ 57.4 µg/mL). For the same compound, the “%max” value in series [5] turned out to be 31%. In series [6], the 50% inhibitory concentration (IC50) was 4.1 µM.

Take `C[C@@H]1CN([C@@H](C)CO)C(=O)c2cccc(NC(=O)NCc3cccc4ccccc34)c2O[C@H]1CN(C)S(=O)(=O)c1ccc2c(c1)OCCO2`: the inhibition result in the series on INS-1E [1], in the series with INS-1E [2] and with INS-1E [3] was “inactive” each time. The solubility thermodynamic at 24 h in series [4] came to 0.1 µM (≈ 0.0689 µg/mL). Moreover, the IC50 in series [6] was more than 20 µM.

`C[C@@H]1CN([C@@H](C)CO)C(=O)c2cccc(NC(=O)Nc3cccc4ccncc34)c2O[C@H]1CN(C)S(=O)(=O)c1ccc2c(c1)OCCO2`: the solubility thermodynamic at 24 h in series [4] was determined as 101 µM (≈ 68.5 µg/mL).

Regarding `C[C@@H]1CN([C@@H](C)CO)C(=O)c2cccc(NC(=O)Nc3nccc4ccccc34)c2O[C@H]1CN(C)S(=O)(=O)c1ccc2c(c1)OCCO2`, in series [4], the solubility thermodynamic at 24 h amounted to 0.7 µM (≈ 0.473 µg/mL). Further, the “%max” value in series [5] was found to be 21%. Further, the 50% inhibitory concentration (IC50) in series [6] amounted to 1.05 µM.

As to `C[C@@H]1CN([C@@H](C)CO)C(=O)c2cccc(NC(=O)Nc3ccnc4ccccc34)c2O[C@H]1CN(C)S(=O)(=O)c1ccc2c(c1)OCCO2`, in series [4], the solubility thermodynamic at 24 h worked out at 30.3 µM (≈ 20.5 µg/mL). Besides, in series [6], the IC50 is more than 20 µM.

Take `C[C@@H]1CN([C@@H](C)CO)C(=O)c2cccc(NC(=O)Nc3cccc4ccccc34)c2O[C@H]1CN(C)S(=O)(=O)c1ccc2c(c1)OCCO2`: the inhibition result with INS-1E [1] and in the series on INS-1E [3] was “Active” each time. For the same compound, the inhibition result in the series on INS-1E [2] is “inactive”. The same compound yielded a Therm_solubility in series [4] (buffer, pH 7.4, 24 h) of 0.1 µM. Besides, the “%max” value in series [5] worked out at 71%. Also, the IC50 in series [6] turned out to be 1.66 µM.

In the case of `C[C@@H]1CN([C@@H](C)CO)C(=O)c2cccc(NC(=O)N(C)c3cccc4ccccc34)c2O[C@H]1CN(C)S(=O)(=O)c1ccc2c(c1)OCCO2`, in series [4], the solubility thermodynamic at 24 h is 11.2 µM (≈ 7.71 µg/mL). In addition, the “%max” value in series [5] stood at 15%. Further, in series [6], the IC50 amounted to 4.74 µM.

Take `C[C@@H]1CN([C@@H](C)CO)C(=O)c2cccc(NC(=O)Nc3cccc4cnccc34)c2O[C@H]1CN(C)S(=O)(=O)c1ccc2c(c1)OCCO2`: in series [4], the solubility thermodynamic at 24 h turned out to be 60.5 µM (≈ 40.9 µg/mL). In addition, the “%max” value in series [5] amounted to 59%. The half-inhibitory concentration (IC50) in series [6] worked out at 4.65 µM.

Regarding `C[C@@H]1CN([C@@H](C)CO)C(=O)c2cccc(NC(=O)Nc3cccc4ncccc34)c2O[C@H]1CN(C)S(=O)(=O)c1ccc2c(c1)OCCO2`, the solubility thermodynamic at 24 h in series [4] came out at 138 µM (≈ 93.6 µg/mL). Moreover, the “%max” value in series [5] came out at 41%. Further, the IC50 in series [6] stood at 1.62 µM.
